Assays:
[1] = Activity ratio, difference between the pD2 values for NE obtained in the absence and presence at 3 x 10 E -7 M; type: functional
In short: (§1)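 Isolated rat anococcygeus muscle. Concentration-response curves to norepinephrine (NE) were run with and without the test compound, and potentiation was judged from the shift at low NE concentrations. pD2 is the negative log of the molar NE concentration giving 50% of maximal response. Activity ratio is the antilog of the pD2 difference with versus without compound, with no compound set at 1.0. n is the number of experiments.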

[2] = Activity ratio, difference between the pD2 values for NE obtained in the absence and presence at 10 E -7 M; type: functional; in short: as §1
Rattus norvegicus [3] = organism: Rattus norvegicus; experiment: Tested for potentiating activity on the responses of rat anococcygeus muscle to norepinephrine (NE)at a concentration of 3 x 10 E -6 M; type: functional, Muscle tissue; in short: as §1
[4] = Activity ratio, difference between the pD2 values for NE obtained in the absence and presence at 0 (absence of potentiating compound); type: functional; in short: as §1
Rattus norvegicus [5] = organism: Rattus norvegicus; experiment: Tested for potentiating activity on the responses of rat anococcygeus muscle to norepinephrine (NE)at a concentration of 10 E -6 M; type: functional, Muscle tissue; in short: as §1
Rattus norvegicus [6] = organism: Rattus norvegicus; experiment: Tested for potentiating activity on the responses of rat anococcygeus muscle to norepinephrine (NE)at a concentration of 10 E -7 M; type: functional, Muscle tissue; in short: as §1
Rattus norvegicus [7] = organism: Rattus norvegicus; experiment: Tested for potentiating activity on the responses of rat anococcygeus muscle to norepinephrine (NE)at a concentration of 3 x 10 E -7 M; type: functional, Muscle tissue; in short: as §1
[8] = Activity ratio, difference between the pD2 values for NE obtained in the absence and presence at 10 E -6 M; type: functional; in short: as §1
[9] = Activity ratio, difference between the pD2 values for NE obtained in the absence and presence at 3 x 10 E -6 M; type: functional; in short: as §1
Rattus norvegicus [10] = organism: Rattus norvegicus; experiment: Tested for potentiating activity on the responses of rat anococcygeus muscle to norepinephrine (NE)at a concentration of 0 (absence of potentiating compound); type: functional, Muscle tissue; in short: as §1
Rattus norvegicus [11] = organism: Rattus norvegicus; experiment: Tested for potentiating activity on the responses of rat anococcygeus muscle to norepinephrine (NE)at a concentration of 3 x 10e-6 M; type: functional, Muscle tissue; in short: as §1
[12] = Activity ratio, difference between the pD2 values for NE obtained in the absence and presence at 10e-6 M; type: functional; in short: as §1
[13] = Activity ratio, difference between the pD2 values for NE obtained in the absence and presence at 10e-7 M; type: functional; in short: as §1
[14] = Activity ratio, difference between the pD2 values for NE obtained in the absence and presence at 3 x 10e-7 M; type: functional; in short: as §1
Rattus norvegicus [15] = organism: Rattus norvegicus; experiment: Tested for potentiating activity on the responses of rat anococcygeus muscle to norepinephrine (NE)at a concentration of 10e-7 M; type: functional, Muscle tissue; in short: as §1
Rattus norvegicus [16] = organism: Rattus norvegicus; experiment: Tested for potentiating activity on the responses of rat anococcygeus muscle to norepinephrine (NE)at a concentration of 10e-6 M; type: functional, Muscle tissue; in short: as §1
Rattus norvegicus [17] = organism: Rattus norvegicus; experiment: Tested for potentiating activity on the responses of rat anococcygeus muscle to norepinephrine (NE)at a concentration of 3 x 10e -7 M; type: functional, Muscle tissue; in short: as §1

Row | Compound | Ratio [1] | Ratio [2] | pD2 (Rattus norvegicus [3]) | Ratio [4] | pD2 (Rattus norvegicus [5]) | pD2 (Rattus norvegicus [6]) | pD2 (Rattus norvegicus [7]) | Ratio [8] | Ratio [9] | pD2 (Rattus norvegicus [10]) | pD2 (Rattus norvegicus [11]) | Ratio [12] | Ratio [13] | Ratio [14] | pD2 (Rattus norvegicus [15]) | pD2 (Rattus norvegicus [16]) | pD2 (Rattus norvegicus [17])
1 | CN1Cc2ccccc2[C@](O)(c2ccccc2)C1 | 6 | 2.3 | 7.56 | 1 | 7.28 | 6.6 | 7.01 | 11.2 | 21.4 | 6.23 | – | – | – | – | – | – | –
2 | CN1Cc2ccccc2[C@@](O)(c2ccccc2)C1 | 1 | – | 6.27 | 1 | 6.23 | – | 6.24 | 1 | 1.1 | 6.23 | – | – | – | – | – | – | –
3 | CN1Cc2ccccc2C(O)(c2ccccc2)C1 (racemic) | – | – | – | 1 | – | – | – | – | 17.8 | 6.25 | 7.5 | 8.5 | 1.5 | 3 | 6.42 | 7.18 | 6.73
